Test results from ChEMBL document CHEMBL1687794, “Phenotypic and biochemical comparison of the carbapenem-hydrolyzing activities of five plasmid-borne AmpC β-lactamases” (2010).
Values after ≈ are worked out from the molar mass of the structure shown.

How the values were obtained:
[1] = Activity of Beta-lactamase ACT-1
How it was run: (§1)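 Enzyme source: AmpC genes cloned without native promoter under lacZ control, expressed in E. coli TOP10, purified (FOX-1 by two Q-Sepharose steps, bis-Tris pH 6.8 then Tris-HCl pH 9). Hydrolysis monitored spectrophotometrically at 30°C in 100 mM sodium phosphate pH 7.0 with cephaloridine, ertapenem, imipenem or meropenem. kcat from initial rates at saturating substrate ([S] = 100 × Km).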

[2] = Ratio of Kcat to Km for Beta-lactamase ACT-1
How it was run: (§2)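 Purified TOP10-expressed AmpC enzymes, assayed spectrophotometrically at 30°C, 100 mM sodium phosphate pH 7.0. Cephaloridine Km and kcat from initial rates via Eadie-Hofstee linearization. For imipenem, Ki replaced Km, measured against cephaloridine as reporter substrate. kcat from initial rates at saturating substrate ([S] = 100 × Km) using undiluted enzyme extract. Efficiency taken as kcat/Km.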

Escherichia coli [3] = assay: Antimicrobial activity against OmpC/OmpF porin deficient Escherichia coli HB4 transformed with Escherichia coli ECB-1 plasmid carrying ACC-1 by agar dilution method; assay type: functional
How it was run: (§3)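 Agar dilution on Mueller-Hinton agar, inoculum 10^4 CFU per spot, interpreted per CLSI. Host is E. coli HB4, which lacks OmpC and OmpF, with or without a cloned ampC gene under the lacZ promoter. Panel: cefoxitin, cefuroxime, cefotaxime, ceftazidime, cefepime, imipenem, ertapenem, meropenem.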

[4] = Ratio of Kcat to Km for Beta-lactamase FOX-1; how it was run: as §2
[5] = Activity of Beta-lactamase DHA-1; how it was run: as §1
[6] = Activity of Beta-lactamase FOX-1; how it was run: as §1
[7] = Ratio of Kcat to Km for Beta-lactamase AmpC-B2; how it was run: as §2
Escherichia coli [8] = assay: Antimicrobial activity against Escherichia coli TOP10 transformed with Escherichia coli EC-6 plasmid carrying AmpC-B2 by agar dilution method; assay type: functional
How it was run: (§4)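 Agar dilution MICs on Mueller-Hinton agar, 10^4 CFU per spot, read by CLSI guidelines. Strains are wild-type E. coli TOP10, with or without a cloned ampC gene (native promoter removed, lacZ promoter-driven). Antibiotics tested: cefoxitin, cefuroxime, cefotaxime, ceftazidime, cefepime, imipenem, ertapenem, meropenem.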

Escherichia coli [9] = assay: Antimicrobial activity against OmpC/OmpF porin deficient Escherichia coli HB4 transformed with Escherichia coli pGLK-1 plasmid carrying FOX-1 by agar dilution method; assay type: functional; how it was run: as §3
[10] = Ratio of Kcat to Km for Beta-lactamase CMY-2; how it was run: as §2
Escherichia coli [11] = assay: Antimicrobial activity against OmpC/OmpF porin deficient Escherichia coli HB4 transformed with Escherichia coli DH10B plasmid carrying DHA-1 by agar dilution method; assay type: functional; how it was run: as §3
[12] = Activity of Beta-lactamase CMY-2; how it was run: as §1
[13] = Activity of Beta-lactamase ACC-1
How it was run: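 ACC-1 cloned without its native promoter behind the lacZ promoter, expressed in E. coli TOP10 and purified. Ki, Km and kcat measured by UV spectrophotometry at 30°C in 100 mM sodium phosphate pH 7.0. Cephaloridine Km/kcat from initial rates by Eadie-Hofstee analysis. Imipenem Ki measured against cephaloridine reporter substrate; kcat from initial rates at [S] = 100 × Km.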

Escherichia coli [14] = assay: Antimicrobial activity against Escherichia coli TOP10 transformed with Escherichia coli ECB2 plasmid carrying CMY-2 by agar dilution method; assay type: functional; how it was run: as §4
Escherichia coli [15] = assay: Antimicrobial activity against OmpC/OmpF porin deficient Escherichia coli HB4 transformed with Escherichia coli ECB2 plasmid carrying CMY-2 by agar dilution method; assay type: functional; how it was run: as §3
Escherichia coli [16] = assay: Antimicrobial activity against Escherichia coli TOP10 transformed with Escherichia coli pGLK-1 plasmid carrying FOX-1 by agar dilution method; assay type: functional; how it was run: as §4
Escherichia coli [17] = assay: Antimicrobial activity against OmpC/OmpF porin deficient Escherichia coli HB4 transformed with Escherichia coli EC-6 plasmid carrying AmpC-B2 by agar dilution method; assay type: functional; how it was run: as §3
Escherichia coli [18] = assay: Antimicrobial activity against OmpC/OmpF porin deficient Escherichia coli HB4 transformed with Enterobacter asburiae CIP 105006 plasmid carrying ACT-1 by agar dilution method; assay type: functional; how it was run: as §3
[19] = Activity of Beta-lactamase AmpC-B2; how it was run: as §1
Escherichia coli [20] = assay: Antimicrobial activity against Escherichia coli TOP10 transformed with Escherichia coli ECB-1 plasmid carrying ACC-1 by agar dilution method; assay type: functional; how it was run: as §4
Escherichia coli [21] = assay: Antimicrobial activity against Escherichia coli TOP10 transformed with Enterobacter asburiae CIP 105006 plasmid carrying ACT-1 by agar dilution method; assay type: functional; how it was run: as §4
Escherichia coli [22] = assay: Antimicrobial activity against Escherichia coli TOP10 transformed with Escherichia coli DH10B plasmid carrying DHA-1 by agar dilution method; assay type: functional; how it was run: as §4
Escherichia coli [23] = assay: Antimicrobial activity against OmpC/OmpF porin deficient Escherichia coli HB4 by agar dilution method; assay type: functional; how it was run: as §3
Escherichia coli [24] = assay: Antimicrobial activity against Escherichia coli TOP10 by agar dilution method

Compound	MIC (Escherichia coli [3]) [µg/mL]	MIC (Escherichia coli [8]) [µg/mL]	MIC (Escherichia coli [9]) [µg/mL]	MIC (Escherichia coli [11]) [µg/mL]	MIC (Escherichia coli [14]) [µg/mL]	MIC (Escherichia coli [15]) [µg/mL]	MIC (Escherichia coli [16]) [µg/mL]	MIC (Escherichia coli [17]) [µg/mL]	MIC (Escherichia coli [18]) [µg/mL]	MIC (Escherichia coli [20]) [µg/mL]	MIC (Escherichia coli [21]) [µg/mL]	MIC (Escherichia coli [22]) [µg/mL]	MIC (Escherichia coli [23]) [µg/mL]	MIC (Escherichia coli [24]) [µg/mL]	also measured
C[C@@H](O)[C@H]1C(=O)N2C(C(=O)O)=C(SCCNC=N)C[C@H]12 [IMIPENEM ANHYDROUS]	0.5 (≈ 1.67 µM)	0.125 (≈ 0.418 µM)	0.5 (≈ 1.67 µM)	2 (≈ 6.68 µM)	0.5 (≈ 1.67 µM)	32 (≈ 107 µM)	0.25 (≈ 0.835 µM)	0.5 (≈ 1.67 µM)	16 (≈ 53.4 µM)						Km [1]: 3 µM; kcat [1]: 0.02 s⁻¹; kcat/Km [2]: 7000 M⁻¹ s⁻¹; kcat/Km [4]: 300 M⁻¹ s⁻¹; kcat [5]: < 0.001 s⁻¹; Km [6]: 35 µM; kcat [6]: 0.01 s⁻¹; kcat/Km [7]: 2000 M⁻¹ s⁻¹; kcat/Km [10]: 40000 M⁻¹ s⁻¹; Km [12]: 1 µM; kcat [12]: 0.04 s⁻¹; kcat [13]: < 0.001 s⁻¹; Km [19]: 35 µM; kcat [19]: 0.08 s⁻¹
CC(C)(O/N=C(\C(=O)N[C@@H]1C(=O)N2C(C(=O)[O-])=C(C[n+]3ccccc3)CS[C@H]12)c1csc(N)n1)C(=O)O [CEFTAZIDIME]	16 (≈ 29.3 µM)	1 (≈ 1.83 µM)	512 (≈ 937 µM)	256 (≈ 468 µM)	256 (≈ 468 µM)	> 512	64 (≈ 117 µM)	8 (≈ 14.6 µM)	> 512	8 (≈ 14.6 µM)	128 (≈ 234 µM)	64 (≈ 117 µM)	4 (≈ 7.32 µM)	0.06 (≈ 0.11 µM)	
C[C@@H](O)[C@H]1C(=O)N2C(C(=O)O)=C(S[C@@H]3CN[C@H](C(=O)Nc4cccc(C(=O)O)c4)C3)[C@H](C)[C@H]12 [ERTAPENEM]	2 (≈ 4.21 µM)	0.064 (≈ 0.135 µM)	4 (≈ 8.41 µM)	16 (≈ 33.6 µM)	0.064 (≈ 0.135 µM)	256 (≈ 538 µM)	0.032 (≈ 0.0673 µM)	2 (≈ 4.21 µM)	256 (≈ 538 µM)	0.006 (≈ 0.0126 µM)	0.016 (≈ 0.0336 µM)	0.012 (≈ 0.0252 µM)	1 (≈ 2.1 µM)	0.006 (≈ 0.0126 µM)	
C[C@@H](O)[C@H]1C(=O)N2C(C(=O)O)=C(S[C@@H]3CN[C@H](C(=O)N(C)C)C3)[C@H](C)[C@H]12 [MEROPENEM]	0.5 (≈ 1.3 µM)	0.032 (≈ 0.0834 µM)	0.75 (≈ 1.96 µM)	1 (≈ 2.61 µM)	0.064 (≈ 0.167 µM)	8 (≈ 20.9 µM)	0.125 (≈ 0.326 µM)	0.032 (≈ 0.0834 µM)	4 (≈ 10.4 µM)	0.032 (≈ 0.0834 µM)	0.032 (≈ 0.0834 µM)	0.032 (≈ 0.0834 µM)	0.032 (≈ 0.0834 µM)	0.032 (≈ 0.0834 µM)	
